# Data published in ChEMBL document CHEMBL1123855, “Synthesis of glycopyranosylphosphonate analogues of certain natural nucleoside diphosphate sugars as potential inhibitors of glycosyltransferases” (J Med Chem, 1987).
# Activity calls are given as the source filed them. The calls are words filed in the database; no cut-off is given here.
# How the values were obtained:
# [1] = tested on: Vero; assay: In vitro antiviral activity was evaluated against vero cell lines infected with Parainfluenza virus type 3; non toxic at concentrations as high as 50000 uM; assay type: functional, cell-based; conditions: Chlorocebus sabaeus
# [2] = tested on: Vero; assay: In vitro antiviral activity was evaluated against vero cell lines infected with visna virus; non toxic at concentrations as high as 50000 uM; assay type: functional, cell-based; conditions: Chlorocebus sabaeus
# [3] = tested on: L1210; assay: In vitro antitumor activity was evaluated against L1210 leukemia cell lines; No activity; assay type: functional, cell-based; conditions: Mus musculus
# [4] = tested on: CCRF-CEM; assay: In vitro antitumor activity was evaluated against human T-lymphoblastic leukemia cell lines; no = No activity; assay type: functional, cell-based
# [5] = tested on: Vero; assay: In vitro antiviral activity was evaluated against vero cell lines infected with adenovirus type 2; non toxic at concentrations as high as 50000 uM; assay type: functional, cell-based; conditions: Chlorocebus sabaeus
# [6] = tested on: Vero; assay: In vitro antiviral activity was evaluated against vero cell lines infected with rhino virus; non toxic at concentrations as high as 50000 uM; assay type: functional, cell-based; conditions: Chlorocebus sabaeus
# [7] = tested on: WIL2; assay: In vitro antitumor activity was evaluated against human B-lymphoblastic leukemia cell lines; no = No activity; assay type: functional, cell-based
# [8] = tested on: Vero; assay: In vitro antiviral activity was evaluated against vero cell lines infected with influenza virus; Slightly active at concentrations as high as 50000 uM; assay type: functional, cell-based; conditions: Chlorocebus sabaeus
# [9] = tested on: Vero; assay: In vitro antiviral activity was evaluated against vero cell lines infected with herpes simplex virus type-2; non toxic at concentrations as high as 50000 uM; assay type: functional, cell-based; conditions: Chlorocebus sabaeus
# [10] = tested on: CCRF-CEM; assay: In vitro antitumor activity was evaluated against human T-lymphoblastic leukemia cell lines; Slight activity; assay type: functional, cell-based
# [11] = tested on: WIL2; assay: In vitro antitumor activity was evaluated against human B-lymphoblastic leukemia cell lines; Slight activity; assay type: functional, cell-based
# [12] = target: N-acetyllactosaminide alpha-1,3-galactosyltransferase (Mus musculus) (UniProt P23336); assay: Inhibition of galactosyltransferase activity secreted by L1210 leukemia cells grown in mouse peritoneal ascites at 50 ug/mL (89 uM); assay type: cell-based
# Chain of N-acetyllactosaminide alpha-1,3-galactosyltransferase (Mus musculus) (P23336 whole entry): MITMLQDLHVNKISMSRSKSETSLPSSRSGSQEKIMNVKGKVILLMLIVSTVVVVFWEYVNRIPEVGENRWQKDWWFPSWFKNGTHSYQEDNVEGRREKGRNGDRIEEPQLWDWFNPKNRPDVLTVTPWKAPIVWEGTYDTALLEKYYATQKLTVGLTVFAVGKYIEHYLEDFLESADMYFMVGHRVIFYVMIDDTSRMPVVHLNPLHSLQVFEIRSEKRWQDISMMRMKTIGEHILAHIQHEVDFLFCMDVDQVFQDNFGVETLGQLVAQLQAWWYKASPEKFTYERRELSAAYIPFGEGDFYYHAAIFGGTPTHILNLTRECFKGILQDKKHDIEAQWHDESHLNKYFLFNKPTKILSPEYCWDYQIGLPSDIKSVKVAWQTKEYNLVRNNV
# Procedure, shortened: (§1)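 Galactosyltransferase from cell-free ascites fluid of DBA/2J mice implanted 5-7 days earlier with 10^5 L1210 cells, cells removed by centrifugation. Medium: ovalbumin 1 mg/mL acceptor, 0.1 M cacodylate pH 7.0, 10 mM MnCl2, 2 mM AMP, inhibitor 20 or 50 ug/mL, UDP-galactose varied 1-80 uM plus UDP-[3H]galactose. 30 min, 37 °C. Stopped with PTA/HCl; washed precipitate scintillation-counted. Duplicates.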
# [13] = target: N-acetyllactosaminide alpha-1,3-galactosyltransferase (Mus musculus) (UniProt P23336); assay: Inhibition of galactosyltransferase activity secreted by L1210 leukemia cells grown in mouse peritoneal ascites at 20 ug/mL (35 uM); assay type: cell-based; procedure, shortened: as §1
SMILES,Activity [1],Activity [2],Cytotoxiciy [3],Cytotoxiciy [4],Activity [5],Activity [6],Cytotoxiciy [7],Activity [8],Activity [9],Cytotoxiciy [10],Cytotoxiciy [11],inhibition [12],inhibition [13]
O=P(O)(O)[C@H]1O[C@@H](CO)[C@@H](O)[C@H](O)[C@@H]1O,inactive,inactive,No activity,No activity,inactive,Slightly active,No activity,inactive,inactive,–,–,–,–
Nc1ncnc2c1ncn2C1O[C@H](COP(=O)(O)OP(=O)(O)C2O[C@H](CO)[C@@H](O)[C@H](O)[C@H]2O)[C@@H](O)[C@H]1O (stereo partly drawn),inactive,inactive,No activity,–,inactive,inactive,–,–,inactive,Weak activity,Weak activity,–,–
O=c1ccn(C2O[C@H](COP(=O)(O)OP(=O)(O)C3O[C@H](CO)[C@@H](O)[C@H](O)[C@H]3O)[C@@H](O)[C@H]2O)c(=O)[nH]1 (stereo partly drawn),–,–,–,–,–,–,–,–,–,–,–,58%,50%
O=P(O)(O)[C@H]1O[C@@H](CO)[C@H](O)[C@H](O)[C@@H]1O (stereo in doubt; 17),inactive,inactive,No activity,No activity,inactive,inactive,No activity,–,inactive,–,–,–,–
CC(=O)OP(=O)(O)C1OC(COCc2ccccc2)C(OCc2ccccc2)C(OCc2ccccc2)C1OCc1ccccc1 (stereo not drawn),inactive,inactive,No activity,No activity,inactive,inactive,No activity,–,inactive,–,–,–,–
O=P(O)(O)[C@H]1O[C@@H](CO)[C@H](O)[C@H](O)[C@@H]1O (stereo in doubt; 19),inactive,inactive,No activity,No activity,inactive,inactive,No activity,–,inactive,–,–,–,–
